Compounds with a hit are over-represented: about 2.6% of the library has one in this group of screens.
Yeast lifespan up: compounds extending yeast replicative lifespan, primary screen, S. cerevisiae, OD615 | S. cerevisiae growth with nicotinamide; deaD strain in restrictive glucose medium | inhibition of the nicotinamide effect, % at 10 µM | 130,000 compounds, 0.68% hits;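 active means inhibition above a set limit, placed 3 SD over the median of all compounds, cut at about 26% in these data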;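 further: 0% = nicotinamide-treated wells and 100% = cells grown without nicotinamide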
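assay system = DeaD-strain S. cerevisiae | measured by = absorbance at 615 nm | probe or stimulus = nicotinamide 1.5 mM | buffer or medium = CSMM-D glucose medium, restrictive | times = 48 h at 30 °C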
Yeast growth inh: growth inhibitors of yeast BB579 in restrictive medium, primary screen, yeast lifespan-shortening project, S. cerevisiae | OD615, 48 h | inhibition, % at 10 µM | 140,000 compounds, 0.51% hits | AID 804, 2007;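 active means inhibition above a set limit, 3 SD over the mean compound inhibition, cut at about 44% in these data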
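System: Saccharomyces cerevisiae DeaD strain BB579, replicative lifespan model yeast. Buffer or medium: restrictive glucose-based CSMM-D medium. Doses: one dose, 10 µM compound with 0.25% DMSO. Timing: 4 h preincubation and 48 h exposure at 30 °C. Detection: turbidity as optical density at 615 nm. Benchmarks: amphotericin B 10 µg/mL, positive.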
RAM inhibit: inhibitors of the yeast RAM network, primary screen, dse1pr::URA3 reporter, 5-FOA selection | S. cerevisiae dse1pr::URA3 reporter, 5-FOA growth OD615, 2 d; analog-sensitive cbk1-as2 kinase mutant strain | 190,000 compounds, 1.8% hits | inhibition, % at 50 µM;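 active means inhibition above a set limit, 3 SD over mean compound inhibition, cut at about 8.4% in these data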;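 further: 0% = DMSO-only wells with no growth and 100% = 10 µM 1-NA-PP1 full growth; inhibition rescues growth on 5-FOA so higher OD means more RAM inhibition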
The depositor's hits bear a star; / = not tested or not shown.

SMILES | Yeast lifespan up | Yeast growth inh | RAM inhibit
Cc1ccc(C(=O)CSc2nnc(COc3cccc(C)c3)o2)cc1 | -2 | -30 | 9.9*
N#C/C(=C\c1cccnc1)C(=O)NC1CCCCC1 | 32* | -18 | 2
O=C(CCN1C(=O)/C(=C\c2cccs2)SC1=S)NC1=NCCS1 | -1 | -29 | 4
CCCOP(=O)(OCCC)C(Nc1ccc(C(C)C)cc1)c1ccc([N+](=O)[O-])cc1 (stereo not drawn) | -3 | -36 | 9.4*
N#Cc1nc(-c2ccco2)oc1N1CCC(Cc2ccccc2)CC1 | -13 | -14 | 9.7*
O=C(NCCCN1CCCC1)c1cc(Sc2ccc(F)cc2)nc2ccccc12 | / | / | 1
COC(=O)c1ccc(Cl)c(-c2ccc(/C=N/NC(=O)Nc3ccccc3)o2)c1 | -13 | -66 | 9.0*
COc1ccc(/C=C(\NC(=O)c2ccccc2)C(=O)NCCC(=O)O)cc1 | / | / | 3
Cc1cccc(NC(=O)/C(C#N)=C\c2cccnc2)c1 | -5 | -31 | 1
Cc1ccccc1C(=O)NC(CC(C)C)C(=O)OCC(=O)c1c(N)n(C)c(=O)n(C)c1=O (stereo not drawn) | / | / | 2
CN1CCN(C2=Cc3ccccc3Sc3cc(F)ccc32)CC1 | / | 6 | 2
Cc1ccc(NC(=O)COC(=O)CCC(=O)c2ccc(Cl)cc2)cc1S(=O)(=O)N(C)C | 0 | -24 | 11*
COc1ccccc1/C=C(/C(=O)OCC(=O)Nc1ccccc1C)c1ccccc1 | -1 | -27 | 4
Cc1ccc(S(=O)(=O)Cn2nnnc2C(CC(C)C)N2CCN(C)CC2)cc1 (stereo not drawn) | / | / | 0
CCCCNC(=O)/C(C#N)=C/c1ccc2c(c1)OCCO2 | 0 | 13 | -1
N#C/C(=C\c1ccc2c(c1)OCCO2)C(=O)NC1CCCCC1 | 2 | -17 | 4
N#C/C(=C\c1ccc(Sc2ccccc2)o1)c1nc2ccccc2[nH]1 | 2 | -69 | 7
COc1ccc2c(COC(=O)CNC(=O)C34CC5CC(CC(C5)C3)C4)cc(=O)oc2c1 | -1 | -30 | 2
N#CCC(=O)c1sccc1-n1cccc1 | / | / | 1
CN1CCN(C2=Cc3ccc(Cl)cc3Sc3ccc(F)cc32)CC1 | / | 86* | 2
CCc1ccccc1NC(=S)NCCSc1ccc(Cl)cc1 | / | / | 10.5*
COc1ccc(CN2CCNC(=O)C2CC(=O)NCCCn2cccn2)c(OC)c1 (stereo not drawn) | / | / | 0
O=C(NC1CCCCC1)c1cc([N+](=O)[O-])[nH]n1 | -1 | -26 | 2
O=C(CN(c1ccc(Cl)cc1)S(=O)(=O)c1ccc(Cl)c([N+](=O)[O-])c1)NCCc1ccc(F)cc1 | 6 | -49 | 4
CN(Cc1ccccc1)C(=O)C1CCCN(Cc2cccc(Cl)c2)C1 (stereo not drawn) | / | / | 0
SMILES | Yeast lifespan up | Yeast growth inh | RAM inhibit
CCS(=O)(=O)Nc1ccccc1C(N)=O | / | / | 0
CCN1CCN(c2ncnc3c2sc(=S)n3-c2ccccc2)CC1 | -9 | 46* | 1
Cc1c(C(=O)N/N=C/c2ccc(Cl)cc2)[nH]c2ccc(Cl)cc12 | 4 | -51 | 8.5*
COc1ccc(/C=N/Nc2nnc(Cc3ccc(OC)c(OC)c3)c(=O)[nH]2)cc1OC | 4 | -18 | 9.7*
CCOC(=O)/C(=C\c1ccc(Cl)cc1)c1nc2sc(C)c(C)c2c(=O)[nH]1 | 32* | -14 | 3
N#Cc1c(N)nc(SCC(=O)OCc2ccccc2)c(C#N)c1-c1ccco1 | -22 | -22 | 6
Cc1cc2cc(C=C(C#N)C#N)c(Cl)nc2cc1C | 32* | -25 | 0
Cc1c(C(=O)O)sc2nc(SCC(=O)Nc3ccc(S(=O)(=O)NCCCC(=O)O)cc3)[nH]c(=O)c12 | / | / | 2
CCCn1c(=O)[nH]c(=O)c2c1nc(-c1ccc(OC)c(Br)c1)n2CCOC | / | / | 1
Cc1nc2sc3c(c2c(=O)o1)CC(C)(C)OC3 | 32* | -16 | 1
CCOC(=O)c1cc(C(C)=O)n2ccccc12 | -29 | -12 | 2
N#C/C(=C\c1ccc([N+](=O)[O-])o1)c1nc2ccccc2[nH]1 | 21 | 67* | 2
COc1cccc(CNC23CC4CC(CC(C4)C2)C3)c1OCc1ccccc1 | / | / | 0
CC(=O)[C@H]1[C@H](c2cccc(Cl)c2)C(C#N)(C#N)[C@@H]2c3ccccc3C=CN21 | 45* | -39 | 1
C=CCN1C(=O)C(C)(C)N(C(C)=O)c2ccccc21 | 28* | -31 | 2
C/C(=N\OCC(=O)Nc1ccc(F)c(F)c1F)c1cc2ccccc2o1 | -5 | -4 | 2
O=C(NCc1ccc2c(c1)OCO2)C1CCC(=O)N1C1CCCC1 (stereo not drawn) | / | / | -1
CCc1nnc(NC(=O)CSc2nnc(COc3ccccc3)n2-c2ccc(C)cc2)s1 | 1 | 0 | 7
COC(=O)Cc1ccc(NC(=S)Nc2cccc(C)n2)cc1 | / | / | 4
c1ccc(-c2ccc(-c3ccccn3)nn2)nc1 | -10 | 68* | -1
CCC(C)(C(=O)NC1CCCC1)N(C(=O)CNC(=O)c1ccccc1)c1c(C)n(C)n(-c2ccccc2)c1=O (stereo not drawn) | / | / | 4
O=Cc1c[nH]c2ccc(S(=O)(=O)N3CCOCC3)cc12 | 6 | -42 | 3
Cc1ccc(Nc2cc(-n3nc(C)cc3C)ncn2)c(C)c1 | -13 | 8 | 9.1*
O=C(CC1NCCNC1=O)Nc1cccc([N+](=O)[O-])c1 (stereo not drawn) | / | / | 1
CN(C1=C(N2CCOCC2)C(=O)c2ccccc2C1=O)c1ccccc1 | 11 | -17 | 8
SMILES | Yeast lifespan up | Yeast growth inh | RAM inhibit
C/C(CC1(O)C(=O)N(C)c2ccccc21)=N\O (stereo not drawn) | -4 | -8 | 0
Cc1ccccc1OCCSc1nc2ncnc(N)c2[nH]1 | / | / | -1
CC(C)C(=O)NC(c1ccccc1)c1cc([N+](=O)[O-])c2cccnc2c1O (stereo not drawn) | -4 | 74* | 4
Oc1c(C=C2N=c3ccccc3=N2)sc(=S)n1-c1ccccc1 | -2 | 0 | 0
O=S(=O)(c1cccs1)N1CCN(Cc2nc3ccccc3s2)CC1 | -11 | -32 | 2
O=C(OCc1nc2ccccc2s1)C1CCN(S(=O)(=O)c2cccs2)CC1 | 0 | -31 | 9.9*
Oc1ccc(Cl)cc1C=Nc1ccc(Br)cc1 | / | / | 0
CCOC(=O)c1c(NC(=O)c2c(C(=O)O)cccc2[N+](=O)[O-])sc(C)c1C | / | / | 0
CC1CCN(c2nc(/C=C/c3ccccc3)nc3ccccc23)CC1 | -12 | 91* | -1
O=C(NCCc1ccccc1)c1cc(S(=O)(=O)N2CCOCC2)ccc1F | -6 | -16 | 2
COc1ccc(/C=N/Nc2nnc(Cc3ccc(OC)c(OC)c3)c(=O)[nH]2)cc1 | 2 | -26 | 4
CNc1ccc(/C=C/C(=O)c2ccc3c(c2)OCCO3)cc1[N+](=O)[O-] | -2 | -42 | 9.0*
COc1ccc(-c2nc(C#N)c(N3CCC(C(N)=O)CC3)o2)cc1 | -10 | -51 | -1
Cc1ccc(Sc2c(CO)c(-c3ccccc3)nn2C)cc1 | / | / | 0
Cc1ccc(-n2ncc(Cl)c2C(=O)NC2CC2)cc1 | / | / | 1
